In ChEMBL document CHEMBL4011629, “New Disubstituted Quindoline Derivatives Inhibiting Burkitt's Lymphoma Cell Proliferation by Impeding c-MYC Transcription” (J Med Chem, 2017):
The source made the active and inactive calls. The rule behind the calls is not given here.

Key:
Raji [1] = experiment: Cell cycle arrest in human Raji cells assessed as accumulation at G0/G1 phase after 12 hrs by propidium iodide staining based flow cytometry (reference value: 38.5%); format: functional
[2] = Inhibition of NM23-H2 binding to 5'-FAM labeled c-Myc Pu27 G-quadruplex DNA (unknown origin) at 10 uM preincubated for 1 hr followed by NM23-H2 addition by electrophoretic mobility shift assay relative to control
Outline: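 Annealed labeled Pu27 (1.5 μM) preincubated 1 h at 25 °C with 10 μM ligand or 5% DMSO. Recombinant His-tagged NM23-H2 (0.5 μM, E. coli BL21, nickel-purified) then added for 1 h at 37 °C. Complexes resolved on 5% native polyacrylamide gel in 0.5× TBE at 4 °C. Inhibition taken as loss of complex band intensity versus no-compound band set at 100%. Run three times.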

Raji [3] = experiment: Induction of apoptosis in human Raji cells assessed as late apoptotic cells at 1 uM after 48 hrs by Annexin V-FITC/propidium iodide staining based flow cytometry (reference value: 0.1%); format: functional
Outline: (§1)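 RAJI cells exposed to compound or control medium for 12 or 48 h were washed in PBS and resuspended in binding buffer. They were stained with FITC annexin V and PI for 15 min in the dark, and fluorescence was measured by flow cytometry.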

Homo sapiens [4] = organism: Homo sapiens; experiment: Effect on c-Myc DNA translocated chromosome product in human Raji cells assessed as decrease in amplification of exon-2 after 12 hrs by RT-PCR method; format: cell-based
Outline: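 RAJI cells, which retain NHE III1, and CA46 cells, which lack NHE III1 and the P1/P2 promoters, were exposed to graded compound concentrations for 12 h. Total RNA (2 μg) was reverse-transcribed with oligo dT18 and M-MLV. c-MYC exons 1 and 2, NM23-H2 and β-actin were amplified by real-time PCR against untreated cells. Three repeats were done; two-tailed unpaired t-test.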

Raji [5] = experiment: Cell cycle arrest in human Raji cells assessed as accumulation at G0/G1 phase after 24 hrs by propidium iodide staining based flow cytometry (reference value: 38.5%); format: functional
Raji [6] = experiment: Effect on NM23-H2 transcription level in human Raji cells up to 4 uM after 12 hrs by RT-PCR method; format: functional, cell-based
Raji [7] = experiment: Cell cycle arrest in human Raji cells assessed as accumulation at G0/G1 phase after 48 hrs by propidium iodide staining based flow cytometry (reference value: 38.5%); format: functional
Raji [8] = experiment: Effect on NM23-H2 protein expression in human Raji cells up to 4 uM up to 48 hrs by Western blot method; format: functional, cell-based
Outline: (§2)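 After compound exposure (12 h for cell-cycle and apoptosis markers), RAJI cells were lysed in 1% NP-40 buffer. Protein at 50 μg per lane was run on 3–12% SDS-PAGE and transferred to nitrocellulose. Blots were probed with primary antibodies (GAPDH as loading reference) and detected with an HRP secondary and enhanced chemiluminescence.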

Raji [9] = experiment: Induction of apoptosis in human Raji cells assessed as downregulation of CDK6 expression after 12 hrs by Western blot method; format: functional, cell-based; outline: as §2
CCRF-CEM = experiment: Antiproliferative activity against human CCRF-CEM cells after 12 hrs by MTT assay; format: functional, cell-based
Outline: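 RAJI, CCRF-CEM and U266B1 cells were seeded at 5 × 10^3 cells per well and exposed to compound for 12 h, with a DMSO vehicle control. MTT at 0.5 mg/mL was added for 4 h at 37 °C, then lysis solution overnight at 37 °C, and A570 was read. Assays were run in triplicate. IC50 was taken from the percentage survival relative to the negative control.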

Raji [10] = experiment: Cell cycle arrest in human Raji cells assessed as accumulation at G2/M phase after 48 hrs by propidium iodide staining based flow cytometry (reference value: 24.4%); format: functional
Raji [11] = experiment: Cell cycle arrest in human Raji cells assessed as accumulation at S phase after 12 hrs by propidium iodide staining based flow cytometry (reference value: 32.2%); format: functional
Raji [12] = experiment: Induction of apoptosis in human Raji cells assessed as downregulation of CDK4 expression after 12 hrs by Western blot method; format: functional, cell-based; outline: as §2
Homo sapiens [13] = organism: Homo sapiens; experiment: Stabilization of c-Myc G-quadruplex DNA in human Raji cells assessed as downregulation of c-Myc mRNA level at 2 uM after 12 hrs by RT-PCR method relative to control; format: cell-based
Outline: (§3)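 RAJI, CCRF-CEM and U266B1 grown in RPMI 1640 with 10% fetal calf serum at 37 °C, plated at 1 × 10^6 cells/well overnight, then treated 12 h with 4, 2, 1 or 0.5 μM (DMSO control). RNA (2 μg) reverse-transcribed with oligo dT18/M-MLV; c-MYC, NM23-H2 and β-actin amplified by real-time PCR, checked on 1.5% agarose.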

Raji [14] = experiment: Antiproliferative activity against human Raji cells measured every 3 days up to 15 days; format: functional, cell-based
Outline: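 RAJI cells (1.0 × 10^5 per well, six-well plates) were exposed every 3 days to a subcytotoxic ligand concentration or 0.1% DMSO. At each point cells were counted and viability checked, then flasks were reseeded at 1.0 × 10^5 cells. This continued for 15 days.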

Raji [15] = experiment: Cell cycle arrest in human Raji cells assessed as accumulation at S phase after 6 hrs by propidium iodide staining based flow cytometry (reference value: 32.2%); format: functional
Mus musculus = experiment: Toxicity in NOD/SCID nude mouse xenografted with human Raji cells assessed as reduction in viscera weight at 15 to 30 mg/kg, ip administered once daily for 2 weeks measured every day during compound dosing; format: organism-based; settings: in vivo, 336 h
Outline: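 NOD/SCID mice implanted subcutaneously in the underarm with 5 × 10^6 RAJI cells in 100 μL RPMI 1640 with 10% serum; tumours grown about 1 week, then mice randomized. Body weight recorded daily; organ weights taken at end.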

Homo sapiens [16] = organism: Homo sapiens; experiment: Stabilization of c-Myc G-quadruplex DNA in human U266B1 cells assessed as downregulation of c-Myc mRNA level up to 4 uM after 12 hrs by RT-PCR method; format: cell-based; outline: as §3
Raji [17] = experiment: Cell cycle arrest in human Raji cells assessed as accumulation at G2/M phase after 24 hrs by propidium iodide staining based flow cytometry (reference value: 24.4%); format: functional
Raji [18] = experiment: Induction of apoptosis in human Raji cells assessed as necrotic cells at 0.5 uM after 48 hrs by Annexin V-FITC/propidium iodide staining based flow cytometry relative to control; format: functional; outline: as §1
Raji [19] = experiment: Induction of apoptosis in human Raji cells assessed as early apoptotic cells at 0.5 uM after 12 hrs by Annexin V-FITC/propidium iodide staining based flow cytometry (reference value: 2.3%); format: functional; outline: as §1
Homo sapiens [20] = organism: Homo sapiens; experiment: Stabilization of c-Myc G-quadruplex DNA in human CA46 cells assessed as decrease in amplification of exon-1 up to 4 uM after 12 hrs by RT-PCR method; format: cell-based
Outline: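 Exon-specific assay: RAJI and CA46 cells exposed to various ligand concentrations for 12 h; total RNA (2 μg) reverse-transcribed with oligo dT18 and M-MLV (42 °C 1 h). c-MYC exon 1 and exon 2, NM23-H2 and β-actin amplified by real-time PCR, products run on 1% agarose; untreated cells as control; three repeats, two-tailed unpaired t test.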

[21] = Drug uptake in human Raji cells at 1 uM after 12 to 48 hrs; format: ADME, cell-based
Homo sapiens [22] = organism: Homo sapiens; experiment: Stabilization of c-Myc G-quadruplex DNA in human CCRF-CEM cells assessed as downregulation of c-Myc mRNA level at 2 uM after 12 hrs by RT-PCR method relative to control; format: cell-based; outline: as §3

CN(C)CCCNc1c2ccccc2nc2c1oc1ccc(OCC3CCN(C)CC3)cc12
Activity (Raji [1]): 60.2%
inhibition [2]: > 80%
Activity (Raji [3]): 37%
Activity (Homo sapiens [4]): Dose-dependent effect
Activity (Raji [5]): 56.3%
Activity (Raji [6]): inactive
Activity (Raji [7]): 57.1%
Activity (Raji [8]): inactive
Activity (Raji [9]): Dose-dependent effect
IC50 (CCRF-CEM): 18.1 µM
Activity (Raji [10]): 16.6%
Activity (Raji [11]): 5.5%
Activity (Raji [12]): Dose-dependent effect
Activity (Homo sapiens [13]): > 80%
Activity (Raji [14]): Dose-dependent effect
Activity (Raji [15]): 18.1%
Activity (Mus musculus): Non-Toxic
Activity (Homo sapiens [16]): inactive
Activity (Raji [17]): 19.3%
Activity (Raji [18]): 0%
Activity (Raji [19]): 4.6%
Activity (Homo sapiens [20]): Active
Drug uptake [21]: Not Active
Activity (Homo sapiens [22]): < 20%
